Experimental data from ChEMBL document CHEMBL1138087, “Synthesis and evaluation of N-aryl pyrrolidinones as novel anti-HIV-1 agents. Part 1” (Bioorg Med Chem Lett, 2006).

Columns and labels:
[1] = tested on: Human immunodeficiency virus 1; test: Antiviral activity against wild type HIV1 virus; type: functional, organism-based
Procedure, shortened: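 HEK 293T cells grown in DMEM with 10% FBS and Pen/Strep/Glutamine. Seeded at 700 cells/well, cultured 24 h at 37 °C under 5% CO₂. Serially diluted compound in DMSO added, then 1 h at 37 °C. HIV reporter virus added at MOI about 1.0, cells cultured a further 48 h at 37 °C. Luciferase read-out with Bright-Glo reagent.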

HEK293 = test: Cytotoxicity against HEK293T cells; type: functional; conditions: Homo sapiens
Procedure, shortened: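 293T cells seeded at 700 cells/well and cultured 24 h at 37 °C under 5% CO₂. Serially diluted compound in DMSO added to uninfected cells, then a further 48 h at 37 °C. Viability read by fluorescence after Alamar Blue (diluted 1:1 in DMEM) and 4 h at room temperature.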

[2] = tested on: Human immunodeficiency virus 1; test: Antiviral activity against HIV1 K103N mutant; type: functional, organism-based
Procedure, shortened: (§1)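 HEK 293T cells grown in DMEM with 10% FBS and Pen/Strep/Glutamine. Cells seeded at 700 cells/well and cultured 24 h at 37 °C under 5% CO₂. Compounds serially diluted in DMSO were added and incubated 1 h at 37 °C. Cells were then infected with HIV reporter virus at MOI ~1.0 and cultured a further 48 h at 37 °C. Read-out was luciferase activity (Bright-Glo).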

[3] = tested on: Human immunodeficiency virus 1; test: Selectivity for wild type HIV1 virus over HIV1 Y181C mutant; type: functional
[4] = tested on: Human immunodeficiency virus 1; test: Antiviral activity against HIV1 K103N/L100I mutant; type: functional, organism-based; procedure, shortened: as §1
[5] = tested on: Human immunodeficiency virus 1; test: Antiviral activity against HIV1 Y181C mutant; type: functional, organism-based; procedure, shortened: as §1
[6] = tested on: Human immunodeficiency virus 1; test: Antiviral activity against HIV1 L100I mutant; type: functional, organism-based; procedure, shortened: as §1
[7] = tested on: Human immunodeficiency virus 1; test: Selectivity for wild type HIV1 virus over HIV1 L100I mutant; type: functional
[8] = tested on: Human immunodeficiency virus 1; test: Selectivity for wild type HIV1 virus over HIV1 K103N mutant; type: functional
[9] = tested on: Human immunodeficiency virus 1; test: Selectivity for wild type HIV1 virus over HIV1 K103N/L100I mutant; type: functional

COc1ccc([C@H]2CC(=O)N(c3cccnc3)C2)cc1OC1CCCC1
EC50 [1]: 2370 nM | CC50 (HEK293): > 10000 nM

COc1ccc([C@H]2CC(=O)N(c3cccc(NS(=O)(=O)c4ccccc4C)c3)C2)cc1OC1CCCC1
EC50 [1]: 24 nM | EC50 [2]: 117 nM | Selectivity ratio [3]: 10 | EC50 [4]: 17 nM | EC50 [5]: 246 nM | CC50 (HEK293): > 10000 nM | EC50 [6]: 10 nM | Selectivity ratio [7]: 0.42 | Selectivity ratio [8]: 4.9 | Selectivity ratio [9]: 0.7

COc1ccc([C@H]2CC(=O)N(c3cccc(O)c3)C2)cc1OC1CCCC1
EC50 [1]: 1780 nM | CC50 (HEK293): > 10000 nM

COc1ccc([C@H]2CC(=O)N(c3cccc(NS(=O)(=O)c4cccc(C)c4)c3)C2)cc1OC1CCCC1
EC50 [1]: 46 nM | EC50 [2]: 158 nM | Selectivity ratio [3]: 6.2 | EC50 [4]: 19 nM | EC50 [5]: 284 nM | CC50 (HEK293): > 10000 nM | EC50 [6]: 14 nM | Selectivity ratio [7]: 0.3 | Selectivity ratio [8]: 3.4 | Selectivity ratio [9]: 0.41

COc1ccc([C@H]2CC(=O)N(c3cccc(NCCCc4ccccc4)c3)C2)cc1OC1CCCC1
EC50 [1]: 7900 nM | CC50 (HEK293): > 10000 nM

COc1ccc([C@H]2CC(=O)N(c3cccc(NCc4ccoc4)c3)C2)cc1OC1CCCC1
EC50 [1]: 1960 nM | CC50 (HEK293): > 10000 nM

COc1cccc(C(=O)C(=O)Nc2cccc(N3C[C@@H](c4ccc(OC)c(OC5CCCC5)c4)CC3=O)c2)c1
EC50 [1]: 502 nM | CC50 (HEK293): > 10000 nM

COc1ccc(OC)c(S(=O)(=O)Nc2cccc(N3C[C@@H](c4ccc(OC)c(OC5CCCC5)c4)CC3=O)c2)c1
EC50 [1]: 104 nM | CC50 (HEK293): 7590 nM

COc1ccc([C@H]2CC(=O)N(c3cccc(C#N)c3)C2)cc1OC1CCCC1
EC50 [1]: 520 nM | CC50 (HEK293): > 10000 nM

COc1ccc([C@H]2CC(=O)N(c3ccccc3C)C2)cc1OC1CCCC1
EC50 [1]: > 10000 nM | CC50 (HEK293): > 10000 nM

COc1ccc([C@H]2CC(=O)N(c3cccc(NC(=O)C(=O)c4cccc(N(C)C)c4)c3)C2)cc1OC1CCCC1
EC50 [1]: 124 nM | CC50 (HEK293): > 10000 nM

COc1ccc([C@H]2CC(=O)N(c3ccc(C)cc3)C2)cc1OC1CCCC1
EC50 [1]: 3260 nM | CC50 (HEK293): > 10000 nM

COc1ccc([C@H]2CC(=O)N(c3ccc(C)c(N)c3)C2)cc1OC1CCCC1
EC50 [1]: 196 nM | CC50 (HEK293): > 10000 nM

COc1ccc([C@H]2CC(=O)N(c3cccc(S(C)(=O)=O)c3)C2)cc1OC1CCCC1
EC50 [1]: > 10000 nM | CC50 (HEK293): > 10000 nM

COc1ccc([C@H]2CC(=O)N(c3ccc(C(F)(F)F)cc3)C2)cc1OC1CCCC1
EC50 [1]: 3620 nM | CC50 (HEK293): > 10000 nM

COc1ccc([C@H]2CC(=O)N(c3cccc(NCC4CCOC4)c3)C2)cc1OC1CCCC1 (stereo partly specified)
EC50 [1]: 1020 nM | CC50 (HEK293): > 10000 nM

CCCCNc1cccc(N2C[C@@H](c3ccc(OC)c(OC4CCCC4)c3)CC2=O)c1
EC50 [1]: 6960 nM | CC50 (HEK293): > 10000 nM

COc1ccc([C@H]2CC(=O)N(c3ccc([S+](C)[O-])cc3)C2)cc1OC1CCCC1 (stereo partly specified)
EC50 [1]: 40 nM | CC50 (HEK293): 7510 nM

COc1ccc([C@H]2CC(=O)N(c3cc(N)cc(N)c3)C2)cc1OC1CCCC1
EC50 [1]: > 10000 nM | CC50 (HEK293): > 10000 nM

COc1ccc([C@H]2CC(=O)N(c3cccc(N(C)C)c3)C2)cc1OC1CCCC1
EC50 [1]: 4710 nM | CC50 (HEK293): > 10000 nM

COc1ccc([C@H]2CC(=O)N(c3cccc(NS(=O)(=O)c4cc(Br)c(Cl)s4)c3)C2)cc1OC1CCCC1
EC50 [1]: 46 nM | EC50 [2]: 542 nM | Selectivity ratio [3]: 16 | EC50 [4]: 95 nM | EC50 [5]: 753 nM | CC50 (HEK293): > 10000 nM | EC50 [6]: 39 nM | Selectivity ratio [7]: 0.84 | Selectivity ratio [8]: 12 | Selectivity ratio [9]: 2

COc1ccc([C@H]2CC(=O)N(C(=O)c3ccccc3)C2)cc1OC1CCCC1
EC50 [1]: > 10000 nM | CC50 (HEK293): > 10000 nM

COc1ccc([C@H]2CC(=O)N(c3ccc(N)cc3)C2)cc1OC1CCCC1
EC50 [1]: 1860 nM | CC50 (HEK293): > 10000 nM

COc1ccc([C@H]2CC(=O)N(c3cccc(N)c3C)C2)cc1OC1CCCC1
EC50 [1]: > 10000 nM | CC50 (HEK293): > 10000 nM

COc1ccc([C@H]2CC(=O)N(c3cccc(C(F)(F)F)c3)C2)cc1OC1CCCC1
EC50 [1]: 2950 nM | CC50 (HEK293): > 10000 nM

COc1ccc([C@H]2CC(=O)N(c3ccc(S(C)(=O)=O)cc3)C2)cc1OC1CCCC1
EC50 [1]: 180 nM | CC50 (HEK293): > 10000 nM

COc1ccc([C@H]2CC(=O)N(Cc3cccc(C#N)c3)C2)cc1OC1CCCC1
EC50 [1]: > 10000 nM | CC50 (HEK293): > 10000 nM

COc1ccc([C@H]2CC(=O)N(C(C)=O)C2)cc1OC1CCCC1
EC50 [1]: > 10000 nM | CC50 (HEK293): > 10000 nM

COc1ccc([C@H]2CC(=O)N(c3cccc(C)c3)C2)cc1OC1CCCC1
EC50 [1]: 419 nM | CC50 (HEK293): > 10000 nM

COc1ccc([C@H]2CC(=O)N(c3cccc(NC(=O)C(=O)c4cccs4)c3)C2)cc1OC1CCCC1
EC50 [1]: 502 nM | CC50 (HEK293): > 10000 nM

COc1ccc([C@H]2CC(=O)N(c3cccc(NS(=O)(=O)c4cccc(OC(F)(F)F)c4)c3)C2)cc1OC1CCCC1
EC50 [1]: 800 nM | CC50 (HEK293): > 10000 nM

COc1ccc([C@H]2CC(=O)N(Cc3cccc(N)c3)C2)cc1OC1CCCC1
EC50 [1]: > 10000 nM | CC50 (HEK293): > 10000 nM

COc1ccc([C@H]2CC(=O)N(c3ccccc3)C2)cc1OC1CCCC1
EC50 [1]: 2280 nM | CC50 (HEK293): > 10000 nM

COc1ccc([C@H]2CC(=O)N(c3ccncc3)C2)cc1OC1CCCC1
EC50 [1]: 110 nM | CC50 (HEK293): > 10000 nM

COc1ccc([C@H]2CC(=O)N(c3ccccc3N)C2)cc1OC1CCCC1
EC50 [1]: > 10000 nM | CC50 (HEK293): > 10000 nM

COc1ccc([C@H]2CC(=O)N(c3cccc(NC(=O)C(C)=O)c3)C2)cc1OC1CCCC1
EC50 [1]: 5790 nM | CC50 (HEK293): > 10000 nM

COc1ccc([C@H]2CC(=O)N(c3ccc(C#N)cc3)C2)cc1OC1CCCC1
EC50 [1]: 660 nM | CC50 (HEK293): > 10000 nM

COc1ccc([C@H]2CC(=O)N(c3ccccc3C#N)C2)cc1OC1CCCC1
EC50 [1]: > 10000 nM | CC50 (HEK293): > 10000 nM

COc1ccc([C@H]2CC(=O)N(c3ccccc3C(F)(F)F)C2)cc1OC1CCCC1
EC50 [1]: > 10000 nM | CC50 (HEK293): > 10000 nM

COc1ccc([C@H]2CC(=O)N(c3cc(N)cc(F)c3)C2)cc1OC1CCCC1
EC50 [1]: 80 nM | CC50 (HEK293): > 10000 nM

COc1ccc([C@H]2CC(=O)N(c3cccc(NS(=O)(=O)c4cc(C)ccc4OC)c3)C2)cc1OC1CCCC1
EC50 [1]: 33 nM | EC50 [2]: 172 nM | Selectivity ratio [3]: 15 | EC50 [5]: 507 nM | CC50 (HEK293): > 10000 nM | EC50 [6]: 23 nM | Selectivity ratio [7]: 0.7 | Selectivity ratio [8]: 5.2 | Selectivity ratio [9]: 1

COc1ccc([C@H]2CC(=O)N(Cc3cccc([N+](=O)[O-])c3)C2)cc1OC1CCCC1
EC50 [1]: > 10000 nM | CC50 (HEK293): > 10000 nM

COc1ccc([C@H]2CC(=O)N(c3ccccn3)C2)cc1OC1CCCC1
EC50 [1]: 2630 nM | CC50 (HEK293): > 10000 nM

COc1ccc([C@H]2CC(=O)N(c3cccc(NS(=O)(=O)c4ccc(F)cc4)c3)C2)cc1OC1CCCC1
EC50 [1]: 102 nM | CC50 (HEK293): > 10000 nM

COc1ccc([C@H]2CC(=O)N(c3cccc([S+](C)[O-])c3)C2)cc1OC1CCCC1 (stereo partly specified)
EC50 [1]: > 10000 nM | CC50 (HEK293): > 10000 nM

COc1ccc(S(=O)(=O)Nc2cccc(N3C[C@@H](c4ccc(OC)c(OC5CCCC5)c4)CC3=O)c2)cc1
EC50 [1]: 256 nM | CC50 (HEK293): > 10000 nM

COc1ccc([C@H]2CC(=O)N(c3cccc(NS(=O)(=O)c4c(Br)nn(C)c4Cl)c3)C2)cc1OC1CCCC1
EC50 [1]: 53 nM | CC50 (HEK293): > 10000 nM

COc1ccc([C@@H]2CNC(=O)C2)cc1OC1CCCC1 [(-)-ROLIPRAM]
EC50 [1]: > 10000 nM | CC50 (HEK293): > 10000 nM

O=C1Nc2ccc(Cl)cc2[C@@](C#CC2CC2)(C(F)(F)F)O1 [EFAVIRENZ]
EC50 [2]: 32 nM | EC50 [4]: 2530 nM | EC50 [5]: 1 nM | EC50 [6]: 10 nM
